Values after ≈ are worked out from the molar mass of the structure shown. “Also recorded” adds a separate entry of the source.
How the values were obtained:
physchem = conditions: aqueous with cosolvent or surfactant or cyclodextrin
Antares [1] = biological target: T1, Antares (Oplophorus gracilirostris, UniProt Q9GV45, A31E/A60N/A81I/F95D/I117V/K70R/L54V/L99Q/M102K/N193R/P142E/Q151K/Q38R/Q45L/V71I/Y165I); experiment: Enzymatic analysis of Antares with furimazine analogs; assay type: biochemical; conditions: purified Antares; for Vmax and thereby kcat compared to furimazine: DPBS with 0.01% FBS
[2] = assay type: in vivo, mice
Outline: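 Male C57Bl/6 mice, 4 months old, received three daily IP injections: 12 mg P-407 in 480 µL water; 12 mg P-407 plus 1.7 mg test compound in 480 µL water; or test compound in P-407 at 1.3 or 4.2 µmol. Body weight was tracked. On day 4 mice were euthanized by CO2 and cardiac exsanguination, with terminal blood taken for CBC and serum biochemistry. Lung, liver and kidney were examined histologically.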

Antares [3] = biological target: T1, Antares
Antares [4] = biological target: T1, Antares; experiment: Hydrodynamic transfection and bioluminescence imaging of nude mice; assay type: in vivo
[5] = Solubility testing in PEG-300-based injectable formulation; assay type: physicochemical; conditions: for Maximum amount that could be administered IP in the PEG-300 formulation: injection volume limit of ~0.5 mL, mice; for Maximum soluble dose: IP injection, injectable formulation; for Relative solubility in the PEG-300-based formulation: comparison in words
Outline: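 Formulation: 10% ethanol (v/v), 10% glycerol (v/v), 10% 2-hydroxypropyl-β-cyclodextrin (w/v), 35% PEG-300 (v/v) in water. Pre-weighed compound was dissolved or suspended in ethanol, then combined with the other components and vortexed 15 min to make a 28 mM solution or suspension. […] IP dose was limited by an injection volume of ~0.5 mL.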

AkaLuc = AkaLuc with AkaLumine, intrapulmonary locations; cited from earlier work
[6] = Substrate stability at 37 °C in DPBS with or without 10% FBS; assay type: in vitro ADME
Antares [7] = biological target: T1, Antares; experiment: Spectral analysis of Antares with furimazine analogs; assay type: biochemical; conditions: 400 to 700 nm
Orange CaMBI [8] = assay type: in vivo, mice; conditions: sustained-release HFz (P-407)
Outline: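 Transgenic mice doubly hemizygous for albumin-Cre and CAG-LSL-Orange CaMBI 110, abdominal hair removed, anesthetized with IP ketamine 200 mg/kg in 100 µL water. Test compound given with poloxamer-407 in 480 µL water. Imaged in a lab-built system, time-lapse with <1 s exposures on a consumer digital camera, with vasopressin given. Decay fitted as monoexponential.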

Antares [9] = biological target: T1, Antares; conditions: limited amount of furimazine that can be administered; cited from earlier work
Orange CaMBI [10] = conditions: liver; cited from earlier work
[11] = previously published PEG-300-based aqueous formulation; cited from earlier work
Antares [12] = biological target: T1, Antares; experiment: Decay of Antares luminescence signal over time; assay type: biochemical; conditions: purified Antares, 60 min
[13] = 1.3 μmol IP, PEG-300 formulation, mouse liver

With Nc1cccc(-c2cn3c(=O)c(Cc4ccco4)nc-3c(Cc3ccccc3F)[nH]2)c1F [compound F, 6-(3-amino-2-fluorophenyl)-8-(2-fluorobenzyl)-2-(furan-2-ylmethyl)imidazo[1,2-a]pyrazin-3(7H)-one] the solubility (physchem) was 8.8 mM (≈ 3810 µg/mL), the “Vmax and thereby kcat compared to compound E” value (Antares [1]) was “higher Vmax and thereby kcat” and the “Body weight, blood chemistry, or histology” value ([2]; 1.3 μmol FFz in P-407 daily for three days) was “No abnormalities”. For the same compound, the Blood chemistry ([2]; 4.2 μmol FFz, daily for three days) was “abnormal blood chemistry”, the “Dose that can be safely administered” value ([2]; in P-407, IP, mice) was 1.3 µmol and the “Peak signal compared to compound E” value (Antares [3]; 1.3 μmol, in vivo) was “further increase in peak signal”. For the same compound, the “Light from mouse liver, 1.3 μmol FFz compared with 4.2 μmol HFz” value (Antares [3]; IP) was “more light”, the “Light, 4.2 μmol compared with 1.3 μmol of FFz” value (Antares [3]; IP) was “more light” and the “Brightness compared with AkaLuc with AkaLumine” value (Antares [4]; 1.3 μmol FFz IP, not statistically significant) was “tended to produce more brightness”.
For Nc1cccc(-c2cn3c(=O)c(Cc4ccco4)nc-3c(Cc3ccccc3)[nH]2)c1 [compound C, 6-(3-aminophenyl)-8-benzyl-2-(furan-2-ylmethyl)imidazo[1,2-a]pyrazin-3(7H)-one], the “Maximum amount that could be administered IP in the PEG-300 formulation” value [5] was 4.2 µmol.
Oc1c(Cc2ccccc2)nc2c(-c3ccncc3)nc(-c3ccccc3)cn12 [8pyDTZ, reference compound] gave a Maximum soluble dose [5] of 4 µmol.
In the case of CN(C)c1ccc(/C=C/C=C/C2=N[C@@H](C(=O)O)CS2)cc1 [AkaLumine], the “Detectable light per reporter molecule relative to FLuc and D-luciferin” value (AkaLuc) is given as ~ 13 times.
In the case of Nc1cccc(-c2cn3c(=O)c(Cc4ccco4)nc-3c(Cc3ccccc3)[nH]2)c1F [compound E, 6-(3-amino-2-fluorophenyl)-8-benzyl-2-(furan-2-ylmethyl)imidazo[1,2-a]pyrazin-3(7H)-one], the “Stability in serum compared to furimazine” value [6] was “retaining the improved stability in serum”, the “Vmax and thereby kcat compared to furimazine” value (Antares [1]) was “improved Vmax and thereby kcat versus furimazine” and the “Improvement of signal output over HFz” value (Antares [3]; [13]) was “approximately three-fold”. The “Signal output compared with HFz” value (Antares [3]; [13]) was “brighter signal outputs than HFz” and the “Effect on emission spectrum of Antares” value (Antares [7]) was “do not alter the emission spectrum of Antares”.
For O=c1c(Cc2ccco2)nc2c(Cc3ccccc3)[nH]c(-c3cccc(O)c3)cn1-2 [compound B, 8-benzyl-2-(furan-2-ylmethyl)-6-(3-hydroxyphenyl)imidazo[1,2-a]pyrazin-3(7H)-one], the “Time signals were bright enough to be seen by the naked eye in the dark” value (Orange CaMBI [8]) was greater than 1 h, the “Time of peak brightness after substrate injection” value (Orange CaMBI [8]; liver) was 24 min and the “Time after injection at which brightness dropped to half of its peak” value (Orange CaMBI [8]; monoexponential kinetics) was ~ 60 min. The “kcat/KM compared to furimazine” value (Antares [1]) was “higher kcat/KM”, the “Gross examination of organs and histology of liver, lung and kidney” value ([2]; HFz with P-407, three daily IP injections, listed as HFz) was “no signs of toxicity; also recorded: no abnormalities were found” and the “Relative solubility in the PEG-300-based formulation” value [5] was “noticeably more soluble than compounds A and C”. The “Maximum amount that could be administered IP in the PEG-300 formulation” value [5] was “up to 13.3 μmol”, the Saturating dose (Antares [3]; IP, PEG-300 formulation, liver) was 4.2 µmol and the “Light (brightness) relative to the maximum/saturating dose of furimazine” value (Antares [3]; substrate at saturating (maximal) dose, IP, Antares-expressing transgenic mice) was “approximately four-fold”. For the same compound, the “Integrated signal over 20 min compared with Antares2-DTZ” value (Antares [4]; 4.2 μmol HFz IP) was “significantly exceed that of Antares2-DTZ”, the “Integrated signal over 20 min compared with LumiScarlet-8pyDTZ” value (Antares [4]; 4.2 μmol HFz IP) was “appeared higher than that of LumiScarlet-8pyDTZ, but narrowly missed statistical significance” and the Persistence of emission (Antares [4]; 4.2 μmol HFz IP, 20 min) was “uniquely sustained emission”.
For O=c1c(Cc2ccco2)nc2c(Cc3ccccc3)[nH]c(-c3ccccc3)cn1-2 [furimazine], the “Photon output of Antares relative to FLuc in vivo” value (Antares [9]) is given as “~ three-fold”, the “Solubility in the PEG-300-based formulation” value ([5]; 35% PEG-300, 10% ethanol, 10% glycerol, 10% hydroxypropylcyclodextrin in water) is given as 2.8 mM (≈ 1070 µg/mL) and the “Relative solubility in the PEG-300-based formulation” value [5] is given as “more soluble than DTZ”. The “Duration of previous Orange CaMBI imaging sessions” value (Orange CaMBI [10]) was no more than 6 min and the “Maximum dosage limited by poor aqueous solubility” value [11] was 1.3 µmol.
For O=c1c(Cc2ccco2)nc2c(Cc3ccccc3)[nH]c(-c3ccc(O)cc3)cn1-2 [compound A, 8-benzyl-2-(furan-2-ylmethyl)-6-(4-hydroxyphenyl)imidazo[1,2-a]pyrazin-3(7H)-one], the “Decrease of light output over time compared with the other substrates” value (Antares [12]) was “decreased more rapidly over time”, the “Appearance at 28 mM in the PEG-300-based formulation” value ([5]; 28 mM, backlit image) was “insoluble pellet” and the “Total integrated output compared with furimazine” value (Antares [3]; 1.3 μmol IP, PEG-300 vehicle, liver) was “more total integrated output”.
With O=c1c(Cc2ccco2)nc2c(Cc3ccccc3)[nH]c(-c3cccc(O)c3F)cn1-2 [compound D, 8-benzyl-6-(2-fluoro-3-hydroxyphenyl)-2-(furan-2-ylmethyl)imidazo[1,2-a]pyrazin-3(7H)-one] the “Stability in serum compared to furimazine” value [6] was “retaining the improved stability in serum”, the “Vmax and thereby kcat compared to furimazine” value (Antares [1]) was “improved Vmax and thereby kcat versus furimazine” and the “Signal output compared with HFz” value (Antares [3]; [13]) was “brighter signal outputs than HFz”. The “Effect on emission spectrum of Antares” value (Antares [7]) was “do not alter the emission spectrum of Antares”.
O=c1c(Cc2ccccc2)nc2c(-c3ccccc3)[nH]c(-c3ccccc3)cn1-2 [DTZ, diphenylterazine, reference compound] showed a Maximum soluble dose [5] of 1 µmol.

Reference: PMC10907227 (Nature methods, 2020)
